Activity calls are given as the source filed them. No cut-off for these calls is given here.
Assays:
[1] = system: Mus musculus; assay: Anticonvulsant activity; 3 indicates no activity at doses up to and including 300 mg/kg in mice.; assay type: functional
How it was run: (§1)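 Phase I screen in CF1 mice: compound suspended in 0.5% aqueous methylcellulose, given ip at 30, 100 and 300 mg/kg; MES, scMet and rotorod toxicity read at 30 min and 4 h. Class 1 = activity at 100 mg/kg or less; 2 = activity above 100 mg/kg; 3 = none up to 300 mg/kg.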

[2] = biological target: Sodium channel alpha subunits; brain (Types I, II, III) (Rattus norvegicus, UniProt P04775+P04774+P08104); assay: Inhibition of [3H]BTX-B binding to neurotoxin site 2 of sodium channel of rat cerebral cortex synaptoneurosomes; assay type: tissue-based
How it was run: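 Synaptoneurosomes from rat cerebral cortex were incubated with [3H]BTX-B (2.0 nM final) in HEPES, pH 7.4 at 25 °C, with 130 mM choline chloride, at 37 °C for 45 min. Reactions were stopped by rapid vacuum filtration onto glass fibre filters, and bound radioactivity was compared with control. IC50 was read from log concentration (10–800 µM) versus percent specific binding.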

[3] = system: Mus musculus; assay: Anticonvulsant activity was determined; 2 indicates at doses greater than 100 mg/kg in mice; assay type: functional; how it was run: as §1
[4] = system: Mus musculus; assay: Anticonvulsant activity was determined in mice; 1 indicates 100 mg/kg or less; assay type: functional; how it was run: as §1
[5] = system: Rattus norvegicus; assay: Anticonvulsant activity was determined; 2 indicates at doses greater than 100 mg/kg in rat; assay type: functional
[6] = system: Mus musculus; assay: Effective dose for anticonvulsant activity determined in mice using subcutaneous Met test procedure. (Phase II); No protection; assay type: functional, organism-based
[7] = system: Rattus norvegicus; assay: Effective dose for anticonvulsant activity determined in rats using subcutaneous Met test procedure. (Phase VIA); No protection; assay type: functional, organism-based
[8] = species: Mus musculus; assay: Effective dose for anticonvulsant activity determined in mice using MES test procedure. (Phase II); assay type: functional
[9] = species: Rattus norvegicus; assay: Protective index measured as the […].; assay type: functional
[10] = Toxic dose determined in rats using MES test procedure. (Phase VIA, parentheses value indicate 95% confidence limits); assay type: toxicity, organism-based; conditions: rat, in vivo
How it was run: (§2)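 Phase VIA oral dosing in male Sprague–Dawley rats; MES and scMet ED50 and TD50 in mg/kg, each read at the time of peak effect; range in parentheses.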

[11] = system: Rattus norvegicus; assay: Anticonvulsant activity was determined in rat; 1 indicates 100 mg/kg or less; assay type: functional
[12] = species: Rattus norvegicus; assay: Effective dose for anticonvulsant activity determined in rats using MES test procedure. (Phase VIA, parentheses value indicate 95% confidence limits); assay type: functional; how it was run: as §2
[13] = system: Rattus norvegicus; assay: Anticonvulsant activity determined in rats at an oral dose of 50 mg/kg of phase VIA trials; active; assay type: functional
[14] = species: Rattus norvegicus; assay: Effective dose for anticonvulsant activity determined in rats using MES test procedure. (Phase VIA); assay type: functional; how it was run: as §2
[15] = Toxic dose determined in rats using MES test procedure. (Phase VIA); assay type: toxicity; conditions: rat, in vivo; how it was run: as §2
[16] = system: Mus musculus; assay: Effective dose for anticonvulsant activity determined in mice using subcutaneous Met test procedure. (Phase II); assay type: functional; conditions: sc
[17] = Toxic dose determined in mice using MES test procedure. (Phase II); assay type: toxicity; conditions: mouse, in vivo
[18] = system: Rattus norvegicus; assay: Effective dose for anticonvulsant activity determined in rats using subcutaneous Met test procedure. (Phase VIA); assay type: functional; conditions: sc; how it was run: as §2
[19] = system: Rattus norvegicus; assay: Anticonvulsant activity was determined; 3 indicates no activity at doses up to and including 300 mg/kg in rat; assay type: functional
[20] = system: Mus musculus; assay: Effective dose for anticonvulsant activity determined in mice using subcutaneous Met test procedure. (Phase II); Potentiates; assay type: functional, organism-based
[21] = system: Rattus norvegicus; assay: Urine volume collected for biochemical tests after an ip dose of 100 mg/kg at 0 day in male rats.; assay type: functional; conditions: route intraperitoneal
How it was run: (§3)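 Male Fischer 344 rats (200-245 g), four per group, housed singly in metabolism cages; day 0 control values taken, then a single ip dose of 100 mg/kg or vehicle (25% DMSO in corn oil). Pair-fed controls. Urine volume measured at 24 h intervals. At 48 h, under ether, blood drawn from the dorsal aorta; plasma assayed for ALT/GPT and BUN; kidney and liver weighed. Means ± SE.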

[22] = system: Rattus norvegicus; assay: Urine volume collected for biochemical tests after an ip dose of 100 mg/kg at day 2 in male rats.; assay type: functional; conditions: route intraperitoneal; how it was run: as §3
[23] = system: Rattus norvegicus; assay: Change in kidney weight on day 2 in male rats after ip administration of 100 mg/kg; expressed as kidney weight (g/100 g of body weight); assay type: functional; conditions: route intraperitoneal; how it was run: as §3
[24] = system: Rattus norvegicus; assay: Change in liver weight determined in male rats on day 2 after ip administration of 100 mg/kg; expressed as liver weight (g/100 g of body weight); assay type: functional; conditions: route intraperitoneal; how it was run: as §3
[25] = system: Rattus norvegicus; assay: Change in the blood urea nitrogen concentration on day 2 determined in male rats after ip administration of 100 mg/kg; Expressed as blood urea nitrogen concentration (mg %); assay type: functional; conditions: route intraperitoneal; how it was run: as §3
[26] = system: Rattus norvegicus; assay: Change in the blood urea nitrogen concentration on day 0 determined in male rats after ip administration of 100 mg/kg; Expressed as blood urea nitrogen concentration (mg %); assay type: functional; conditions: route intraperitoneal; how it was run: as §3
[27] = system: Rattus norvegicus; assay: ALT/GPT activity in male rats on day 2 after ip administration of 100 mg/kg.; assay type: functional; conditions: route intraperitoneal; how it was run: as §3
[28] = system: Rattus norvegicus; assay: Urine volume collected for biochemical tests after an ip dose of 100 mg/kg at day 1 in male rats.; assay type: functional; conditions: route intraperitoneal; how it was run: as §3

## CCOC(=O)[C@@H]1C(=O)C=C(Nc2cc(Cl)ccc2Cl)C[C@H]1C
[1]
  Anticonvulsant activity: 3

## CN1C(=O)CN=C(c2ccccc2)c2cc(Cl)ccc21 [DIAZEPAM]
[2]
  IC50: 152 µM

## COC(=O)[C@@H]1C(=O)C=C(Nc2cc(OC)ccc2Cl)C[C@H]1C
[3]
  Anticonvulsant activity: 2

## COC(=O)[C@@H]1C(=O)C=C(Nc2ccccc2Br)C[C@H]1C
[1]
  Anticonvulsant activity: 3

## COC(=O)[C@@H]1C(=O)C=C(Nc2ccccc2C#N)C[C@H]1C
[3]
  Anticonvulsant activity: 2

## COC(=O)[C@@H]1C(=O)C=C(Nc2ccccc2Cl)C[C@H]1C
[4]
  Anticonvulsant activity: 1

## CCOC(=O)[C@@H]1C(=O)C=C(Nc2c(Cl)cccc2Cl)C[C@H]1C
[1]
  Anticonvulsant activity: 3

## COC(=O)[C@@H]1C(=O)C=C(Nc2ccccc2[N+](=O)[O-])C[C@H]1C
[3]
  Anticonvulsant activity: 2

## CCC1(c2ccccc2)C(=O)NC(=O)NC1=O [PHENOBARBITAL]
[2]
  IC50: 2.5 µM

## COC(=O)[C@@H]1C(=O)C=C(Nc2ccccc2F)C[C@H]1C
[3]
  Anticonvulsant activity: 2

## COC(=O)[C@@H]1C(=O)C=C(NNc2ccccc2)C[C@H]1C
[3]
  Anticonvulsant activity: 2
[5]
  Anticonvulsant activity: 2

## COC(=O)[C@@H]1C(=O)C=C(Nc2ccccc2C)C[C@H]1C
[1]
  Anticonvulsant activity: 3

## COC(=O)[C@@H]1C(=O)C=C(Nc2cc(Cl)ccc2Cl)C[C@H]1C
[4]
  Anticonvulsant activity: 1

## O=C1NC(=O)C(c2ccccc2)(c2ccccc2)N1
[6]
  ED50: inactive
[7]
  ED50: inactive

## CCOC(=O)[C@@H]1C(=O)C=C(Nc2ccc(Cl)c(Cl)c2)C[C@H]1C
[3]
  Anticonvulsant activity: 2

## COC(=O)[C@@H]1C(=O)C=C(Nc2ccc(OC)c(Cl)c2)C[C@H]1C
[1]
  Anticonvulsant activity: 3

## CCc1ccccc1NC1=CC(=O)[C@@H](C(=O)OC)[C@H](C)C1
[4]
  Anticonvulsant activity: 1

## COC(=O)[C@@H]1C(=O)C=C(Nc2ccccc2OC)C[C@H]1C
[1]
  Anticonvulsant activity: 3

## Nc1nnc(-c2cccc(Cl)c2Cl)c(N)n1 [LAMOTRIGINE]
[8]
  ED50: 2.6 mg/kg
[2]
  IC50: 114 µM

## COC(=O)[C@@H]1C(=O)C=C(Nc2ccccc2C(F)(F)F)C[C@H]1C
[3]
  Anticonvulsant activity: 2

## COC(=O)[C@@H]1C(=O)C=C(Nc2cc(Cl)cc(Cl)c2)C[C@H]1C
[1]
  Anticonvulsant activity: 3

## CCOC(=O)[C@@H]1C(=O)C=C(Nc2ccccc2N)C[C@H]1C
[1]
  Anticonvulsant activity: 3

## CCOC(=O)[C@@H]1C(=O)C=C(Nc2ccc(OC)c(Cl)c2)C[C@H]1C
[1]
  Anticonvulsant activity: 3

## COC(=O)[C@@H]1C(=O)C=C(Nc2ccccc2I)C[C@H]1C
[4]
  Anticonvulsant activity: 1

## COC(=O)[C@@H]1C(=O)C=C(Nc2cc(Cl)c(Cl)cc2Cl)C[C@H]1C
[4]
  Anticonvulsant activity: 1

## COC(=O)[C@@H]1C(=O)C=C(Nc2ccc(Cl)c(Cl)c2Cl)C[C@H]1C
[1]
  Anticonvulsant activity: 3

## CCOC(=O)[C@@H]1C(=O)C=C(Nc2ccc(Cl)cn2)C[C@H]1C
[4]
  Anticonvulsant activity: 1
[9]
  PI: 28.4
[10]
  TD50: > 344 mg/kg
[11]
  Anticonvulsant activity: 1
[12]
  ED50: 12.1 mg/kg

## COC(=O)[C@@H]1C(=O)C=C(Nc2ccc(Cl)cn2)C[C@H]1C
[4]
  Anticonvulsant activity: 1
[13]
  Anticonvulsant activity: 1

## COC(=O)[C@@H]1C(=O)C=C(Nc2cc(C)ccc2OC)C[C@H]1C
[3]
  Anticonvulsant activity: 2

## CCOC(=O)[C@@H]1C(=O)C=C(Nc2cc(Cl)c(Cl)cc2Cl)C[C@H]1C
[1]
  Anticonvulsant activity: 3

## CCOC(=O)[C@@H]1C(=O)C=C(Nc2cc(Cl)c(Cl)c(Cl)c2)C[C@H]1C
[3]
  Anticonvulsant activity: 2

## COC(=O)[C@@H]1C(=O)C=C(Nc2ccccc2O)C[C@H]1C
[1]
  Anticonvulsant activity: 3

## CCOC(=O)[C@@H]1C(=O)C=C(Nc2ccc(Cl)cc2Cl)C[C@H]1C
[4]
  Anticonvulsant activity: 1

## CCOC(=O)[C@@H]1C(=O)C=C(Nc2cc(C)ccc2OC)C[C@H]1C
[4]
  Anticonvulsant activity: 1

## CCOC(=O)[C@@H]1C(=O)C=C(Nc2ccccc2Cl)C[C@H]1C
[1]
  Anticonvulsant activity: 3

## CCOC(=O)[C@@H]1C(=O)C=C(NC2CCCCC2)C[C@H]1C
[4]
  Anticonvulsant activity: 1
[11]
  Anticonvulsant activity: 1

## COC(=O)[C@@H]1C(=O)C=C(Nc2ccccc2S(N)(=O)=O)C[C@H]1C
[1]
  Anticonvulsant activity: 3

## COC(=O)[C@@H]1C(=O)C=C(Nc2ccc(OC(F)(F)F)cc2)C[C@H]1C
[14]
  ED50: 9.3 mg/kg
[15]
  TD50: > 158 mg/kg
[16]
  ED50: 114 mg/kg
[17]
  TD50: 122 mg/kg
[8]
  ED50: 22.4 mg/kg
[2]
  IC50: 170 µM
[18]
  ED50: > 79 mg/kg

## CCOC(=O)[C@@H]1C(=O)C=C(NNc2ccccc2)C[C@H]1C
[19]
  Anticonvulsant activity: 3
[1]
  Anticonvulsant activity: 3

## CCOC(=O)[C@@H]1C(=O)C=C(Nc2cc(Cl)cc(Cl)c2)C[C@H]1C
[1]
  Anticonvulsant activity: 3

## CCOC(=O)[C@@H]1C(=O)C=C(Nc2ccc(Cl)c(Cl)c2Cl)C[C@H]1C
[3]
  Anticonvulsant activity: 2

## COC(=O)[C@@H]1C(=O)C=C(Nc2ccc(Cl)c(Cl)c2)C[C@H]1C
[4]
  Anticonvulsant activity: 1

## COC(=O)[C@@H]1C(=O)C=C(NC2CCCCC2)C[C@H]1C
[19]
  Anticonvulsant activity: 3
[1]
  Anticonvulsant activity: 3

## COC(=O)[C@@H]1C(=O)C=C(Nc2c(Cl)cccc2Cl)C[C@H]1C
[1]
  Anticonvulsant activity: 3

## COC(=O)[C@@H]1C(=O)C=C(Nc2ccc(Cl)cc2Cl)C[C@H]1C
[4]
  Anticonvulsant activity: 1

## NC(=O)N1c2ccccc2C=Cc2ccccc21 [CARBAMAZEPINE]
[14]
  ED50: 8.5 mg/kg
[8]
  ED50: 8.8 mg/kg
[20]
  ED50: Convulsant
[7]
  ED50: inactive

## COC(=O)[C@@H]1C(=O)C=C(Nc2ccc(Cl)cc2)C[C@H]1C
[14]
  ED50: 5.8 mg/kg
[15]
  TD50: > 380 mg/kg
[21]
  Urine volume: 13.8 mL
[22]
  Urine volume: 10.2 mL
[23]
  Activity: 0.35
[24]
  Activity: 4.16
[16]
  ED50: > 254 mg/kg
[17]
  TD50: 255 mg/kg
[25]
  Activity: 14%
[2]
  IC50: 489 µM
[26]
  Activity: 14%
[27]
  ALT/GPT: 25 U/L
[28]
  Urine volume: 9.6 mL
[18]
  ED50: > 190 mg/kg
